Values after ≈ are worked out from the molar mass of the structure shown.
Key:
Rattus norvegicus [1] = assay: Ex vivo displacement of [125]oCRF from CRF1 receptor in rat pituitary at 3.2 mg/kg, sc; assay type: functional; conditions: route subcutaneous
How it was run: (§1)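 Rats received 3.2 mg/kg p.o. or s.c. per line, and cortex and pituitary binding of ¹²⁵I-oCRF was measured 1 h later by one of two methods. Homogenate method: 25 mg wet tissue/mL in PIPES pH 7.0 buffer, 40 pM ligand, 2 h at room temperature, centrifuged, filtered, scintillation counted. Autoradiographic method: male Sprague-Dawley rats (N = 4), 16 µm sections, 60 pM ligand, 1 h at room temperature. Nonspecific binding was set with 1 µM rat/human CRF. Percent inhibition is mean ± SD.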

[2] = target: T1, Corticotropin-releasing factor receptor 1 (Rattus norvegicus, UniProt P35353); assay: Displacement of [125]oCRF from rat cortex CRF1 receptor
T1 sequence (P35353 whole entry): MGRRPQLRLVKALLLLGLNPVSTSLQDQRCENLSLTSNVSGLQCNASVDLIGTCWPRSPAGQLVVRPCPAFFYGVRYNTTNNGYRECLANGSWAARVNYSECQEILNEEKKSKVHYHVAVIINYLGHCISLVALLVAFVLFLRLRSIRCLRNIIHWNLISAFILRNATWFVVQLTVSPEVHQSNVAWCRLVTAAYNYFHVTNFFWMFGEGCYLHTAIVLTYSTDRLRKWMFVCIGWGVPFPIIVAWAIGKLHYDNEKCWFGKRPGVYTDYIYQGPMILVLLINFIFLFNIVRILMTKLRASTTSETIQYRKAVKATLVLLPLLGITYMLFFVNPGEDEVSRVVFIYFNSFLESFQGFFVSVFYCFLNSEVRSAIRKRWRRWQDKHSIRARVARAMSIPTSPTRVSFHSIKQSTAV
How it was run: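 Rat cortex binding used ¹²⁵I-ovine-CRF as radioligand. pIC50 ± SEM and IC50 are geometric means of at least three experimental runs.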

Rattus norvegicus [3] = assay: Ex vivo displacement of [125]oCRF from CRF1 receptor in rat cortex at 3.2 mg/kg, sc; assay type: functional; conditions: route subcutaneous; how it was run: as §1
[4] = target: T2, Corticotropin-releasing factor receptor 1 (Homo sapiens, UniProt P34998); assay: Antagonist activity at human CRF1 receptor endogenously expressed in human IMR32 cells; assay type: functional, cell-based, IMR-32
T2 sequence (P34998 whole entry): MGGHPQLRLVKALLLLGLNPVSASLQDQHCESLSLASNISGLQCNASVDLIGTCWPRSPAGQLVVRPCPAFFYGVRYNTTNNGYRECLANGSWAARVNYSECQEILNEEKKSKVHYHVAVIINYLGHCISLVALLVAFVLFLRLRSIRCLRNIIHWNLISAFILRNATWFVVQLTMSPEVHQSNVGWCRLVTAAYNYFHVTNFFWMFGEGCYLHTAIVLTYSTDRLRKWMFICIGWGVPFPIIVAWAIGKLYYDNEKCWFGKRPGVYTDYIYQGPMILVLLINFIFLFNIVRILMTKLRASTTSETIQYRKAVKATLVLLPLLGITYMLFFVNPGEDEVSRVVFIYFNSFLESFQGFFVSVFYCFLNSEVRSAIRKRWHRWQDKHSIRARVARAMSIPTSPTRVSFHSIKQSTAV

[5] = Dissociation constant, pKa of the compound; assay type: physicochemical
How it was run: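 UV spectrophotometric pKa determination, with the value extrapolated to 0% organic solvent.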

[6] = Solubility at pH 7; assay type: physicochemical; conditions: buffer
[7] = target: Corticotropin-releasing factor receptor 1 (Rattus norvegicus) (UniProt P35353); assay: Inhibition of CRF1 receptor
Rattus norvegicus [8] = assay: Ex vivo displacement of [125]oCRF from CRF1 receptor in rat cortex at 3.2 mg/kg, po; assay type: functional; how it was run: as §1
[9] = target: T1, Corticotropin-releasing factor receptor 1; assay: Antagonist activity at rat cortex CRF1 receptor assessed as inhibition of CRF-stimulated adenylate cyclase activity; assay type: functional, tissue-based
Rattus norvegicus [10] = assay: Attenuation of HPA axis activation in po dosed rat assessed as blockade of oCRF-induced elevation of plasma ACTH; assay type: functional
How it was run: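 Rats were dosed orally, then challenged with exogenous oCRF at 4 µg/kg i.v., and plasma ACTH was measured. The MED was judged against CRF alone by one-way ANOVA with Dunnett's post hoc test (N = 12). ID50 (p.o.) was calculated with a confidence interval.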

Rattus norvegicus [11] = assay: Ex vivo displacement of [125]oCRF from CRF1 receptor in rat pituitary at 3.2 mg/kg, po; assay type: functional; how it was run: as §1
[12] = Solubility of the compound; assay type: physicochemical
How it was run: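 Kinetic water solubility was measured in an in-house high-throughput assay.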

[13] = Solubility at pH 2; assay type: physicochemical; conditions: buffer

In the case of `CCC(C)Oc1cc(C)nc(Oc2c(C)cc(C)cc2C)c1C` (stereo unspecified), the inhibition in vivo at 3.2 mg/kg (Rattus norvegicus [1]) is reported as 42%, the IC50 [2] is reported as 28 nM and the inhibition in vivo at 3.2 mg/kg (Rattus norvegicus [3]) is reported as 74%.
`CCC(CC)Oc1cc(C)nc(Oc2c(C)cc(C=O)cc2C)c1C` gave an IC50 [2] of 40 nM.
`CCC(CC)Oc1cc(C)nc(Oc2c(C)cc(C)cc2C)c1C` gave a Ki [4] of 8.5 nM, a pKa [5] of 3.5 and a solubility [6] of 0.2 µg/mL (≈ 0.611 µM). For the same molecule, the IC50 [7] was 6.8 nM, the inhibition in vivo at 3.2 mg/kg (Rattus norvegicus [8]) was 75% and the Ki [9] was 7.6 nM. It also gave an IC50 [2] of 6.8 nM, an ED50 (Rattus norvegicus [10]; read-out: ID50 (the source's name)) of 35 mg/kg and a minimal effective dose (Rattus norvegicus [10]; read-out: MED) of 10 mg/kg. For the same molecule, the inhibition in vivo at 3.2 mg/kg (Rattus norvegicus [11]) was 72%, the solubility [12] was < 1 µg/mL and the solubility [13] was 3 µg/mL (≈ 9.16 µM).
For `CCC(CC)Oc1cc(C)nc(Oc2c(C)cc(OC)cc2C)c1C`, the inhibition in vivo at 3.2 mg/kg (Rattus norvegicus [8]) was 75%, the IC50 [2] was 2 nM and the inhibition in vivo at 3.2 mg/kg (Rattus norvegicus [11]) was 55%.
In the case of `CCC(CC)Oc1cc(C)nc(Oc2c(C)cc(C)cc2C)c1N`, the inhibition in vivo at 3.2 mg/kg (Rattus norvegicus [1]) is reported as 51%, the IC50 [2] is reported as 12 nM and the inhibition in vivo at 3.2 mg/kg (Rattus norvegicus [3]) is reported as 78%.
`CCC(CC)Oc1cc(C)nc(Oc2c(C)cc(C)cc2C)c1` showed an IC50 [2] of 150 nM.
With `CCC(CC)Oc1cc(C)nc(Oc2c(C)cc(C)cc2C)c1C(=O)O` the IC50 [2] was > 10000 nM.
`CCC(CC)Oc1cc(C)nc(Oc2c(C)cc(C)cc2C)c1Br` showed an IC50 [2] of 9.8 nM.
For `CCc1c(OC(CC)CC)cc(C)nc1Oc1c(C)cc(C)cc1C`, the inhibition in vivo at 3.2 mg/kg (Rattus norvegicus [1]) was 66%, the IC50 [2] was 9.1 nM and the inhibition in vivo at 3.2 mg/kg (Rattus norvegicus [3]) was 57%.
For `CCC(CC)Oc1cc(C)nc(Oc2c(C)cc(C)cc2C)c1N(C)C`, the IC50 [2] was 25 nM.
`CCC(CC)Oc1c(C)c(C)nc(Oc2c(C)cc(C)cc2C)c1C` gave an IC50 [2] of 180 nM.
Molecule `CCC(CC)Oc1cc(C)nc(Oc2c(C)cc(Br)cc2C)c1C` has an inhibition in vivo at 3.2 mg/kg (Rattus norvegicus [8]) of 47%, an IC50 [2] of 2.6 nM and an inhibition in vivo at 3.2 mg/kg (Rattus norvegicus [11]) of 84%.
Molecule `CCC(CC)Oc1cc(C)nc(Oc2c(C)cc(C(C)(C)O)cc2C)c1C` has an IC50 [2] of 40 nM.
Work on `CCC(CC)Oc1cc(C)nc(Oc2c(C)cc(Cl)cc2C)c1C` yielded an inhibition in vivo at 3.2 mg/kg (Rattus norvegicus [8]) of 66%, an IC50 [2] of 5.5 nM and an inhibition in vivo at 3.2 mg/kg (Rattus norvegicus [11]) of 76%.
`CCC(CC)Oc1cc(C)nc(Oc2c(C)cc(O)cc2C)c1C` showed an IC50 [2] of 1400 nM.
Molecule `CCc1cc(C)c(Oc2nc(C)cc(OC(CC)CC)c2C)c(C)c1` has an inhibition in vivo at 3.2 mg/kg (Rattus norvegicus [1]) of 56%, an IC50 [2] of 11 nM and an inhibition in vivo at 3.2 mg/kg (Rattus norvegicus [3]) of 55%.
Work on `CCC(CC)Oc1cc(C)nc(Oc2c(C)cc(C)nc2C)c1C` yielded a pKa [5] of 4.97, an inhibition in vivo at 3.2 mg/kg (Rattus norvegicus [1]) of 6% and an IC50 [2] of 10 nM. For the same molecule, the inhibition in vivo at 3.2 mg/kg (Rattus norvegicus [3]) was 70% and the solubility [12] was 10 µg/mL (≈ 30.4 µM).
`Cc1cc(C)c(Oc2nc(C)cc(OC3CCOC3)c2C)c(C)c1` (stereo unspecified) gave an IC50 [2] of 100 nM.
With `CCC(CC)Oc1cc(C)nc(Oc2c(C)cccc2C)c1C` the IC50 [2] was 110 nM.
For `CCc1cc(OC(CC)CC)c(C)c(Oc2c(C)cc(C)cc2C)n1`, the IC50 [2] was 86 nM.
In the case of `CCc1c(C)nc(Oc2c(C)cc(C)cc2C)c(C)c1OC(CC)CC`, the IC50 [2] is reported as > 10000 nM.
Molecule `CCOc1cc(C)c(Oc2nc(C)cc(OC(CC)CC)c2C)c(C)c1` has an inhibition in vivo at 3.2 mg/kg (Rattus norvegicus [8]) of 43%, an IC50 [2] of 20 nM and an inhibition in vivo at 3.2 mg/kg (Rattus norvegicus [11]) of 33%.
`CCC(CC)Oc1nc(C)cc(Oc2c(C)cc(C)cc2C)c1C` showed an IC50 [7] of 3400 nM.
`CCC(CC)Oc1cc(C)nc(Oc2c(C)cc(CO)cc2C)c1C` showed an inhibition in vivo at 3.2 mg/kg (Rattus norvegicus [8]) of 42%, an IC50 [2] of 61 nM and an inhibition in vivo at 3.2 mg/kg (Rattus norvegicus [11]) of -20%.
Work on `CCC(CC)Oc1cc(C)nc(Oc2c(C)cc(C(N)=O)cc2C)c1C` yielded an inhibition in vivo at 3.2 mg/kg (Rattus norvegicus [8]) of 33%, an IC50 [2] of 18 nM and an inhibition in vivo at 3.2 mg/kg (Rattus norvegicus [11]) of 15%.
For `CCC(CC)Oc1cc(C)nc(Oc2c(C)cc(I)cc2C)c1C`, the inhibition in vivo at 3.2 mg/kg (Rattus norvegicus [1]) was 72%, the IC50 [2] was 12 nM and the inhibition in vivo at 3.2 mg/kg (Rattus norvegicus [3]) was 27%.
In the case of `CCC(CC)Oc1cc(C)nc(Oc2c(C)cc(OC(C)C)cc2C)c1C`, the IC50 [2] is reported as 110 nM.
Work on `CCC(CC)Oc1cc(C)nc(Oc2c(C)cc(F)cc2C)c1C` yielded an IC50 [2] of 32 nM.
Molecule `CCC(CC)Oc1cc(C)nc(Oc2c(C)cc(C)cc2C)c1C(=O)OC` has an IC50 [2] of 470 nM.
`CCC(CC)Oc1cc(C)nc(Oc2c(C)cc(C)cc2C)c1[N+](=O)[O-]` gave an inhibition in vivo at 3.2 mg/kg (Rattus norvegicus [1]) of 35%, an IC50 [2] of 15 nM and an inhibition in vivo at 3.2 mg/kg (Rattus norvegicus [3]) of 59%.
Work on `CCC(COC)Oc1cc(C)nc(Oc2c(C)cc(C)cc2C)c1C` (stereo unspecified) yielded an inhibition in vivo at 3.2 mg/kg (Rattus norvegicus [1]) of 49%, an IC50 [2] of 11 nM and an inhibition in vivo at 3.2 mg/kg (Rattus norvegicus [3]) of 75%.
`CCCc1cc(C)c(Oc2nc(C)cc(OC(CC)CC)c2C)c(C)c1` showed an inhibition in vivo at 3.2 mg/kg (Rattus norvegicus [1]) of 34%, an IC50 [2] of 9.8 nM and an inhibition in vivo at 3.2 mg/kg (Rattus norvegicus [3]) of 42%.
Work on `CCC(CC)Oc1cc(C)nc(Oc2c(C)cc(COC)cc2C)c1C` yielded an inhibition in vivo at 3.2 mg/kg (Rattus norvegicus [8]) of 57%, an IC50 [2] of 3.2 nM and an inhibition in vivo at 3.2 mg/kg (Rattus norvegicus [11]) of 12%.
Molecule `C/C=C(\CC)Oc1cc(C)nc(Oc2c(C)cc(C)cc2C)c1C` (mixture of isomers) has an inhibition in vivo at 3.2 mg/kg (Rattus norvegicus [1]) of 55%, an IC50 [2] of 16 nM and an inhibition in vivo at 3.2 mg/kg (Rattus norvegicus [3]) of 75%.

From ChEMBL document CHEMBL1143117, “Synthesis and SAR of 2-aryloxy-4-alkoxy-pyridines as potent orally active corticotropin-releasing factor 1 receptor antagonists” (J Med Chem, 2008)
